Source: PubChem BioAssay (several laboratories)
Runt-CBFb FRET – Runt domain-CBFb interaction inhibition. Cerulean-Runt/Venus-CBFb FRET ratio 530/480, 1 h. inhibition, % at 20 µM. actives 0.46% (n = 220,000);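 active = inhibition over about 50% at 20 µM in the single-dose screen, limit read from the data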;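 also: 0% = DMSO wells and 100% = excess unlabeled CBFb competitor control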
Target sequence (Q01196 whole entry, looked up, the tested form may be a part): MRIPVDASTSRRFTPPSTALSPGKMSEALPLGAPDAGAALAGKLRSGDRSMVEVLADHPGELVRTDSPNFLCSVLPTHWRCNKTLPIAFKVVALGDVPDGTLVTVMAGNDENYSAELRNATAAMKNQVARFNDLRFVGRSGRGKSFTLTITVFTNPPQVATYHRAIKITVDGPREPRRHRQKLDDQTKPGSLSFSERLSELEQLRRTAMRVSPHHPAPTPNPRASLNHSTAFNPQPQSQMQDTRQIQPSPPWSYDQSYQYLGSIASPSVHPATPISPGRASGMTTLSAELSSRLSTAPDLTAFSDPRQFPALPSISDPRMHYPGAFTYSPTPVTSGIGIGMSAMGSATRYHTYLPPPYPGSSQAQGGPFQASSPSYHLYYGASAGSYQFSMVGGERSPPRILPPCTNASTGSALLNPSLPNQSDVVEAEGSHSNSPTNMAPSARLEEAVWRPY
Target sequence (Q13951 whole entry, looked up, the tested form may be a part): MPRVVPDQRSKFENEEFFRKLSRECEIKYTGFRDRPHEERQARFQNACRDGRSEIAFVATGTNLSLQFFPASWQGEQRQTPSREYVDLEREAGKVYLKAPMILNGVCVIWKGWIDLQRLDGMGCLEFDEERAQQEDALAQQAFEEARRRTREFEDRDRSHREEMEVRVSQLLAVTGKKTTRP
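Buffer or medium: Tris pH 7.5 buffer with BSA. Assay system: Cerulean-labeled Runt domain protein. Amount: each fluorescent fusion protein 100 nM. Read-out basis: loss of energy transfer signal. Incubation: 1 h compound exposure, room temperature. Probe or stimulus: Venus-CBFb binding partner, 100 nM. Detection: FRET, excitation 422 nm, emission at 530 and 480 nm.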
Runt-SMMHC FRET – inhibitors of human RUNX1 Runt domain binding to CBFb-SMMHC; Q01196+Q13951; Cerulean-Runt/Venus-CBFb-SMMHC FRET ratio 530/480, 1 h; inhibition, % at 20 µM; actives 0.74% (n = 220,000); AID 1434;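 active = mean inhibition across duplicate retests at 20 µM reaching about 50%, limit read from the data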;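 also: 0% = DMSO wells and 100% = wells with excess untagged CBFb-SMMHC; inhibitors lower the FRET ratio by blocking Runt binding to CBFb-SMMHC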
RanGTP-Imp inh – inhibitors of RanGTP-importin-beta interaction, primary screen, biochemical, FRET, CFP-Ran, YFP-importin-beta, homogeneous | actives 1.1% (n = 300,000) | AID 2216 | inhibition, % (concentration not given with the values) | cell-free CFP-Ran/YFP-importin-beta FRET ratio;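 active = more than half of the replicate wells show a fall in the fluorescence ratio signal beyond about 16%, limit read from the data, passing the limit was not always enough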;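 also: 0% = DMSO wells and 100% = Ran loaded with GDP instead of GTP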
Wee1 degr inh – blocks degradation of human Wee1 kinase; P30291; HeLa Luc-Wee1K328M stability, luciferase luminescence; 100% = proteasome inhibitor MG132 effect; reporter increase, % at 5 µM; actives 1.2% (n = 220,000); AID 1321;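 active = activation above the mean of all tested compounds plus 3 SD, set per screening run, cut at about 8.8% in these data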;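 also: cells exposed to compound for 20 h before luminescence read; 0% = DMSO alone and 100% = MG132 at 30 µM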
AI-2 QS modul – modulators of Vibrio harveyi AI-2 quorum sensing system; Vibrio harveyi JMH597 AI-2 luminescence/OD600 ratio, 9 h; active compounds read low; strain lacks LuxN and CqsS sensors; 0 = neutral-control median; activity change, % at 7.5 µM; actives 0.4% (n = 300,000); AID 2094; in the data active = activity change below about -75%, passing the limit was not always enough;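 also: luminescence divided by OD600 gain over 9 h not by final OD600 alone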
KLK7 zymogen act – activators of human kallikrein-7 zymogen; P49862; purified proKLK7, EDANS-DABCYL substrate fluorescence; 100% is mature enzyme control, 0% vehicle; activation, % at 7 µM; actives 0.9% (n = 370,000);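 active = activation above the mean of all tested compounds plus 3 SD, computed per campaign excluding outliers beyond control limits, cut at about 13% in these data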
KLK7 act conf – confirmation of human kallikrein-7 zymogen activators. shares compounds with KLK7 zymogen act. purified proKLK7, EDANS-DABCYL substrate fluorescence; scaled: vehicle 0, mature enzyme 100. activation, % at 7 µM. actives 68% (n = 3,200). AID 686949;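 active = activation, as change over the incubation, above the mean of all tested compounds plus 3 SD, cut at about 13% in these data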
EDANS-DABCYL int – counter-screen for kallikrein-7 activators: EDANS-DABCYL optical interference. shares compounds with KLK7 zymogen act. EDANS-DABCYL substrate fluorescence interference, no enzyme, 4 h; solvent 0%, active enzyme control 100%. activation, % at 7 µM. actives 80% (n = 3,200). AID 686952;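 active = activation above the all-compound mean plus 3 SD, ignoring values outside control-based bounds, cut at about 4.8% in these data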;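 also: value is the 4 h activation minus the activation read at time zero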
EDANS interf – optically interferes with EDANS-DABCYL fluorescence, kallikrein-7 activator counter-screen; shares compounds with KLK7 zymogen act; EDANS-DABCYL peptide fluorescence interference, no enzyme; EC50, µM; actives 20% (n = 250); AID 720493;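 active = compounds that raise the fluorescence signal in this interference counterscreen, with EC50 at or below 10 µM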;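 also: intact quenched peptide substrate alone read at 355 nm excitation and 520 nm emission; signal is fluorescence gain from T0 to T4 after four hours at room temperature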
* marks the source's active call; other numbers are inactive results; i = inactive; ? = inconclusive; nt = no result shown. Shown are actives, neighbours in structure and some others; about 2.9% of the full set was active somewhere.

SMILES	Runt-CBFb FRET	Runt-SMMHC FRET	RanGTP-Imp inh	Wee1 degr inh	AI-2 QS modul	KLK7 zymogen act	KLK7 act conf	EDANS-DABCYL int	others
CCc1cc(=O)oc2c3c(cc(OCC(=O)NC4CC4)c12)OC(C)(C)CC3	nt	nt	-2.1	nt	17.2	13.2*	-85.5	-109.5
CC(C)N(C(=O)[C@H]1C[C@H](CC(=O)NCC23CC4CC(CC(C4)C2)C3)C(=O)N2CCc3c([nH]c4cc(-c5ccco5)ccc34)[C@]12C)C(C)C	nt	nt	nt	nt	nt	0.5	nt	nt
O=C(O)c1ccc(/C=N/NC(=O)c2cc(-c3cccs3)nc3ccccc23)cc1	-1.8	3.4	2.5	-1.9	25.0	23.2*	28.5*	20.6*	EDANS interf=i
CSc1ccc(/C=C/C(=O)c2c(O)cc(C)oc2=O)cc1	nt	nt	-9.7	nt	20.4	13.6*	-3.6	-3.5
Nc1nn(-c2ccccc2)c(N)c1N=Nc1cccc(F)c1	-1.9	-1.1	-1.8	8.8	-12.7	0.1	nt	nt
O=C(NCCO)c1ccc(-c2cnc3cccnn23)cc1	nt	nt	nt	nt	nt	48.3*	62.8*	78.2*
COc1ccc(-c2ncccc2OC(=O)C23CC4CC(CC(C4)C2)C3)cc1OC	-2.0	3.4	-3.4	0.7	16.9	18.3*	12.0	8.2*
CN(C)/C=N/c1nc2nccc(-c3ccc(F)cc3)n2n1	1.6	-0.9	-3.0	0.2	27.6	12.3	nt	nt
CCc1nnc(NC(=O)CN2C(=O)c3ccccc3C2=O)s1	0.4	1.7	3.1	1.7	?	0.8	nt	nt
NC(=O)c1ccc(-c2ncc(-c3ccccc3)o2)cc1	0.2	-4.3	0.8	-3.7	21.3	69.2*	58.6*	62.0*
CC(c1ccccn1)N(C)C(=O)c1ccc2nc(Cc3ccccc3F)oc2c1 (configuration not stated)	nt	nt	2.9	nt	4.6	-0.2	nt	nt
N#Cc1cnn2ccc(-c3ccc4c(c3)CCC4)nc12	2.4	6.4	0.2	-1.1	15.2	95.0*	57.2*	76.2*
COc1ccc(OC)c(/C=C/C(=O)NCCc2nc3ccccc3[nH]2)c1	0.5	0.3	0.8	2.3	15.3	49.0*	37.2*	-31.3	EDANS interf=>69.5
Cn1c(C(=O)NC2CCCCC2)cc2c(=O)n3ccccc3nc21	nt	nt	2.5	nt	-5.7	83.5*	81.4*	75.0*
O=C(c1ccccc1Cl)N1CCN(c2ncccn2)CC1	nt	nt	-0.3	nt	3.4	0.6	nt	nt
CCc1cc2c(=O)c(-c3nc4ccccc4n3C)coc2c(CN2CCCCC2C)c1O (configuration not stated)	nt	nt	-0.5	nt	4.9	15.6*	8.4	14.7*
N=c1oc2ccc(Br)cc2cc1C(=O)NCc1ccc(F)cc1	nt	nt	1.7	nt	13.8	0.4	nt	nt
O=S(=O)(c1ccc(-c2cn3ccccc3n2)cc1)N1CCOCC1	0.2	-1.6	-2.3	3.6	4.0	16.4*	19.0*	16.1*	EDANS interf=>69.5
O=c1c(-c2ccccc2Cl)coc2c(CN3CCCCC3)c(O)ccc12	nt	nt	1.2	nt	5.2	59.8*	73.9*	74.1*
COc1ccc(-c2cc(C(=O)Oc3ccc([N+](=O)[O-])cc3)c3ccccc3n2)cc1	0.1	6.0	0.6	-1.3	9.0	32.9*	64.4*	70.8*
Clc1ccc2nc(-c3ccc4c(c3)OCO4)cn2c1	-0.5	-3.3	1.8	-0.7	3.6	14.3*	7.2	7.8*
